The values below come from BindingDB's records for doi:10.1016/j.bmc.2010.02.001 (University of Alberta, 2010).

The target in this experiment is LL-diaminopimelate aminotransferase, chloroplastic (Arabidopsis thaliana, UniProt Q93ZN9). Briefly: Inhibition of Arabidopsis thaliana LL-DAP-AT expressed in Escherichia coli by aminobenzaldehyde-based assay. Put shortly: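 Recombinant C-terminal His6-tagged enzyme in 1 mL cells at 0.0043 mg/mL final. Final substrates: 8.5 mM 2-oxoglutarate, 7 mM 2-aminobenzaldehyde, 2.0 mM LL-DAP (racemic DAP), in 100 mM HEPES-KOH pH 7.6. Inhibitor in DMSO at 200, 100, 50, 25, 10 and 5 µM final. A440 read every 2 min for 200 min. Initial slopes compared with the DMSO control gave percentage inhibition, from which IC50 was calculated.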
Chain of LL-diaminopimelate aminotransferase, chloroplastic (Q93ZN9 whole entry): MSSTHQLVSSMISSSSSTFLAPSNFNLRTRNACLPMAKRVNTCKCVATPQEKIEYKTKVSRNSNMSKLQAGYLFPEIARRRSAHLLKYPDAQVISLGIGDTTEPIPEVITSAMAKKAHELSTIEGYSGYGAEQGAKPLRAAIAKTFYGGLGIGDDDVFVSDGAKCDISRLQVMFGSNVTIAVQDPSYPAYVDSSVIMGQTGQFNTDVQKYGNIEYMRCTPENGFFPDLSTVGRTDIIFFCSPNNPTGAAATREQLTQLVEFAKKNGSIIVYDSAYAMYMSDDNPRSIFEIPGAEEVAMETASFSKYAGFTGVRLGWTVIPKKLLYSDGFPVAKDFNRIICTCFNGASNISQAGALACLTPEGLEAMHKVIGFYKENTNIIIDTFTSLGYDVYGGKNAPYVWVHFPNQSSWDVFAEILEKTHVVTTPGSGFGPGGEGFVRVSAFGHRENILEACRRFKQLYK

The compound `NC(N=NCc1ccc(-c2cccc([N+](=O)[O-])c2)o1)=N[N+](=O)[O-]` [N'-nitro-2-((5-(3-nitrophenyl)furan-2-yl)methylene)hydrazinecarboximidamide] displayed a concentration for half-maximal inhibition (IC50) of over 200 µM.
